Source: PubChem BioAssay AID504392 (Broad Institute, 2011)
Active and inactive are the calls of the source.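 How the source made its calls: active means fitted curve rising past 10% caspase activation at or below the top valid dose; inactive means activity opposite to the expected rise, or the rest.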

Assay: apoptosis induction in mouse embryonic fibroblasts – cell-based, wild-type MEF, caspase luminescence, dry powder, set 2, counter-screen for Bcl2-A1 inhibitor project, dose response (AID 504392)
Procedure, shortened: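 Assay system: wild-type mouse embryonic fibroblasts, not A1–BIM primed. Buffer or medium: RPMI-1640 growth medium with 10% FBS. Timing: 3 h compound at 37 °C, 1 h reagent at RT. Signal: luminescence with CaspaseGlo caspase reagent. Read-out: caspase activation.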

Q: Which outcome does the source give for `C/C1=C/C(=O)O[C@@H]2C[C@@H](CC[C@H](C)/C=C\CC1)O[C@@](O)(C1CSC(=O)N1)C2` (stereo partly specified) here?
A: inactive
